From ChEMBL document CHEMBL2375292, “Biaryl tetrazolyl ureas as inhibitors of endocannabinoid metabolism: modulation at the N-portion and distal phenyl ring” (Eur J Med Chem, 2013)

What was measured:
[1] = target: T1, Transient receptor potential cation channel subfamily V member 1 (Homo sapiens, UniProt Q8NER1); experiment: Agonist activity at human TRPV1 receptor expressed in HEK293 cells assessed as increase in intracellular Ca2+ concentration by spectrofluorimetric analysis; type: cell-based
In short: (§1)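 HEK293 cells stably transfected with human TRPV1 or rat TRPA1 cDNA (pcDNA3, G-418 selection) were loaded 1 h at room temperature with Fluo-4-AM, washed and suspended in Tyrode's buffer pH 7.4. [Ca²⁺]i was read by stirred-cuvette spectrofluorimetry before and after adding test compound at various concentrations. Signal from untransfected cells was subtracted. Efficacy was taken as percent of ionomycin (4 µM) for TRPV1 and percent of allyl isothiocyanate (100 µM) for TRPA1; EC50 was also derived.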

[2] = target: T1, Transient receptor potential cation channel subfamily V member 1; experiment: Agonist activity at human TRPV1 receptor expressed in HEK293 cells assessed as increase in intracellular Ca2+ concentration by spectrofluorimetric analysis relative to ionomycin; type: cell-based; in short: as §1
[3] = target: T1, Transient receptor potential cation channel subfamily V member 1; experiment: Antagonist activity at human TRPV1 receptor expressed in HEK293 cells assessed as inhibition of capsaicin-induced intracellular Ca2+ elevation incubated for 5 mins prior to capsaicin-stimulation by spectrofluorimetric analysis; type: cell-based
In short: (§2)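 Fluo-4-loaded HEK293 cells stably expressing human TRPV1 or rat TRPA1, in Tyrode's buffer pH 7.4, received test compound in the cuvette 5 min before agonist: capsaicin 0.1 µM for TRPV1, AITC 100 µM for TRPA1. The [Ca²⁺]i rise with agonist alone was set to 100%. IC50 came from a variable-slope sigmoidal fit. Untransfected-cell signal was subtracted.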

[4] = target: T2, Fatty-acid amide hydrolase 1 (Rattus norvegicus, UniProt P97612); experiment: Inhibition of FAAH in rat brain membranes assessed as [14C]AEA hydrolysis to [14C]Ethanolamine after 30 mins by scintillation counting analysis; type: cell membranes
T2 sequence (P97612 whole entry): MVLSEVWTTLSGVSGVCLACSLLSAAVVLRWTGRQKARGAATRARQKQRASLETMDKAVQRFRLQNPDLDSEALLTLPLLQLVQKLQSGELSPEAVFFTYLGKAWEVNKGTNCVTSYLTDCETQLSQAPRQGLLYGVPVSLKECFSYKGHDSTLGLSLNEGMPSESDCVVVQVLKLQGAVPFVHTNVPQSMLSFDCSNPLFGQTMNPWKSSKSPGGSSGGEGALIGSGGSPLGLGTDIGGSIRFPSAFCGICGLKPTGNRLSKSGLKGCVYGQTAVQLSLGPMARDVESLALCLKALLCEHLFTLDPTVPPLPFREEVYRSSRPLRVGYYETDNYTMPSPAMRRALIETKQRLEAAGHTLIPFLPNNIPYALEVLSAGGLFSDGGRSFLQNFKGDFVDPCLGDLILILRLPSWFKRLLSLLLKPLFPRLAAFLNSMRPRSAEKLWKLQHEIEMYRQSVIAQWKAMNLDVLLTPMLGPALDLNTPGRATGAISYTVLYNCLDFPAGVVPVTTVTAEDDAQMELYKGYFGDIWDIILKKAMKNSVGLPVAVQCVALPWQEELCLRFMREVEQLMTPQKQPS
In short: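 Rat brain membranes were incubated with [¹⁴C]AEA in 50 mM Tris-HCl pH 9 for 30 min at 37 °C. Released [¹⁴C]ethanolamine in the aqueous phase was counted by scintillation after CHCl₃/CH₃OH 2/1 extraction. IC50 was the concentration giving 50% inhibition.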

[5] = target: T3, Transient receptor potential cation channel subfamily A member 1 (Rattus norvegicus, UniProt Q6RI86); experiment: Antagonist activity at rat TRPA1 receptor expressed in HEK293 cells assessed as inhibition of allyl isothiocyanate-induced intracellular Ca2+ elevation incubated for 5 mins prior to allyl isothiocyanate-stimulation by spectrofluorimetric analysis; type: cell-based; in short: as §2
[6] = target: Transient receptor potential cation channel subfamily A member 1 (Rattus norvegicus) (UniProt Q6RI86); experiment: Agonist activity at rat TRPA1 receptor expressed in HEK293 cells assessed as increase in intracellular Ca2+ concentration by spectrofluorimetric analysis relative to allyl isothiocyanate; type: cell-based; in short: as §1
[7] = target: T3, Transient receptor potential cation channel subfamily A member 1; experiment: Agonist activity at rat TRPA1 receptor expressed in HEK293 cells assessed as increase in intracellular Ca2+ concentration by spectrofluorimetric analysis; type: cell-based; in short: as §1
Monoglyceride lipase = target: T4, Monoglyceride lipase (Homo sapiens, UniProt Q99685); experiment: Inhibition of MAGL (unknown origin) expressed in African green monkey COS7 cell cytosolic fraction assessed as [3H]2-AG hydrolysis to [3H]arachidonic acid after 20 mins by beta counting analysis; design: species or system COS-7
T4 sequence (Q99685 whole entry): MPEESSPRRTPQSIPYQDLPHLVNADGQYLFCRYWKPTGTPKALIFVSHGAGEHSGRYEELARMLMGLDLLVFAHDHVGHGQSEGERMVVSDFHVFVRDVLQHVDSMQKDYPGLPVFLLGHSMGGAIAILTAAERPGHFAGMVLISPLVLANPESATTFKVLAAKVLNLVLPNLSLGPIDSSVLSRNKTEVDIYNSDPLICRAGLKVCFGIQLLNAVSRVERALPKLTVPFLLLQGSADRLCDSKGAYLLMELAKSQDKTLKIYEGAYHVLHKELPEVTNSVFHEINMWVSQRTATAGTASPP

T3 sequence (Q6RI86 whole entry): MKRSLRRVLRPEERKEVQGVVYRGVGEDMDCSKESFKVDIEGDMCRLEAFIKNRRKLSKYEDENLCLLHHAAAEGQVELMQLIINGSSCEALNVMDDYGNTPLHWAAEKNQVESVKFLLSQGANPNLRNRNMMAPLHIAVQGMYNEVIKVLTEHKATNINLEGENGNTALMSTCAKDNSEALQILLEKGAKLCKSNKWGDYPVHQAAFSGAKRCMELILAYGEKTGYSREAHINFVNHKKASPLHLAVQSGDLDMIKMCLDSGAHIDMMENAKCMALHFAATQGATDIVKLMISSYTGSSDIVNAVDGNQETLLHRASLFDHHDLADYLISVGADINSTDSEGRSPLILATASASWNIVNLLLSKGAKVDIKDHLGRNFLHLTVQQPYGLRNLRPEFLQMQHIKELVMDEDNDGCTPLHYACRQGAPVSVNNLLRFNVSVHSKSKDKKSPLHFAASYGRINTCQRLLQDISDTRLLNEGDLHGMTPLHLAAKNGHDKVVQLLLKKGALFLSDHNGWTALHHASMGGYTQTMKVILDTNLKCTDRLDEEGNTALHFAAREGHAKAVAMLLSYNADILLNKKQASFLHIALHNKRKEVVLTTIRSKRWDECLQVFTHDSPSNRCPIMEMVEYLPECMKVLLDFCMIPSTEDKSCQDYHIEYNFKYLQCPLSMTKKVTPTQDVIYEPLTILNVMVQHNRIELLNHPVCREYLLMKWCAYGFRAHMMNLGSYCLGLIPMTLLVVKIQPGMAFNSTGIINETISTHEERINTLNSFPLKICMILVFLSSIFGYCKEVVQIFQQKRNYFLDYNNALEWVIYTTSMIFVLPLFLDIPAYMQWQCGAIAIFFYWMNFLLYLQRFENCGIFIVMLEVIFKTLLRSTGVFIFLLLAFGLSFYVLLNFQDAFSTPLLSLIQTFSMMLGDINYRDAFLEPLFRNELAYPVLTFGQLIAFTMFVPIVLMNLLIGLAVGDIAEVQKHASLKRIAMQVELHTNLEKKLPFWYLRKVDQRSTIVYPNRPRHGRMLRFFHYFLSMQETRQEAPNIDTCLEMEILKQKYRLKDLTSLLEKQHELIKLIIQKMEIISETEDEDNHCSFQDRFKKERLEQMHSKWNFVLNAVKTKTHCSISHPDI
Chain of Transient receptor potential cation channel subfamily A member 1 (Rattus norvegicus) (Q6RI86 whole entry): as above
T1 sequence (Q8NER1 whole entry): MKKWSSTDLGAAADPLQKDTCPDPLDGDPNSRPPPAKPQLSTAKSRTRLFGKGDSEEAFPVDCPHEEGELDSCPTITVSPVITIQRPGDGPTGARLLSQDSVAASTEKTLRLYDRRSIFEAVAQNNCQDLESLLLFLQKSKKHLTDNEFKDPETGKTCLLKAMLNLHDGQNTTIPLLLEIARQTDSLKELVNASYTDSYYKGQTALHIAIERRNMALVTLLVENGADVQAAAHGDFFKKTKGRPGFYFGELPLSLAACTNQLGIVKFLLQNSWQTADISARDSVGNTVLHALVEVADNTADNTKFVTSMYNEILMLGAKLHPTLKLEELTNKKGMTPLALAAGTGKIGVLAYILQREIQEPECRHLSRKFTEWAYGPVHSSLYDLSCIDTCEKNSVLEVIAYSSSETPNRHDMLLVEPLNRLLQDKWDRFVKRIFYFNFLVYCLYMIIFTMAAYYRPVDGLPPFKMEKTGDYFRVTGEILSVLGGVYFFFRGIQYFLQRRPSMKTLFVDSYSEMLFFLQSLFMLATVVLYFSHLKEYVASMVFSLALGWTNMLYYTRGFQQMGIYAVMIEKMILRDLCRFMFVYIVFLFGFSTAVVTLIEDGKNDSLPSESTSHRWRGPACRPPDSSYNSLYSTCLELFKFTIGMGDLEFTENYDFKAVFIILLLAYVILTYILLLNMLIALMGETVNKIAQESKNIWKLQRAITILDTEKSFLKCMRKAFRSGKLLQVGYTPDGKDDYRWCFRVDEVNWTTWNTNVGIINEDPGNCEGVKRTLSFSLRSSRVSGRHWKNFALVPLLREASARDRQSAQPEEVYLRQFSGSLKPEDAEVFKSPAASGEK

Compound	EC50 [1] [µM]	Efficacy [2] [%]	IC50 [3] [µM]	IC50 [4] [µM]	IC50 [5] [µM]	Efficacy [6] [%]	EC50 [7] [µM]	IC50 (Monoglyceride lipase) [µM]
CN(C)C(=O)n1nnc(Cc2ccc(-c3ccccc3O)cc2)n1		< 10	> 100	0.0402	28	445	53.3	
Cc1ccc(-c2ccc(Cc3nnnn3C(=O)N(C)C)cc2)cc1	22.5	28	> 100	0.0071	15.9	388	19.7	> 1
CN(C)C(=O)n1nnc(Cc2ccc(-c3cccc(CO)c3)cc2)n1		< 10	> 100	0.0107	> 100	< 10		
CN(C)C(=O)n1nnnc1Cc1ccc(-c2ccc(O)cc2)cc1		< 10	> 100	0.0167	> 100	40.5	21.7	> 1
Cc1ccccc1-c1ccc(Cc2nnn(C(=O)N(C)C)n2)cc1		< 10	> 100	0.0517	18.9	202	15.9	
CC(=O)c1cccc(-c2ccc(Cc3nnn(C(=O)N(C)C)n3)cc2)c1		< 10	> 100	0.0342	97.2	< 10		
CN(C)C(=O)n1nnc(Cc2ccc(-c3ccc(CO)cc3)cc2)n1		< 10	> 100	0.0075	70.6	67.3	24.4	
COC(=O)c1cccc(-c2ccc(Cc3nnn(C(=O)N(C)C)n3)cc2)c1		< 10	> 100	0.0123	91.2	< 10		
CN(C)C(=O)n1nnc(Cc2ccc(-c3ccc(O)cc3)cc2)n1		< 10	> 100	0.0054	30.2	109	14.6	
CN(C)C(=O)n1nnnc1Cc1ccc(-c2ccc(CO)cc2)cc1		< 10	> 100	0.0374	52.6	58.7	24.2	> 1
CN(C)C(=O)n1nnnc1Cc1ccc(-c2ccccc2O)cc1		< 10	> 100	0.0156	> 100	228	59.7	> 1
COC(=O)c1cccc(-c2ccc(Cc3nnnn3C(=O)N(C)C)cc2)c1		< 10	> 100	0.0121	99.8	< 10		> 1
CN(C)C(=O)n1nnnc1Cc1ccc(-c2cccc(CO)c2)cc1		< 10	> 100	0.0106	> 100	< 10		
Cc1ccccc1-c1ccc(Cc2nnnn2C(=O)N(C)C)cc1		< 10	> 100	0.0355	45.2	349	48.7	> 1
CC(=O)c1cccc(-c2ccc(Cc3nnnn3C(=O)N(C)C)cc2)c1		< 10	> 100	0.0147	> 100	< 10		> 1

Second part, the compound after the results:

EC50 [1] [µM]	Efficacy [2] [%]	IC50 [3] [µM]	IC50 [4] [µM]	IC50 [5] [µM]	Efficacy [6] [%]	EC50 [7] [µM]	IC50 (Monoglyceride lipase) [µM]	Compound
1.7	15.9	47.6	0.0116	92.1	< 10			CN(CCCCc1ccccc1)C(=O)n1nnc(Cc2ccc(-c3ccccc3)cc2)n1
	< 10	> 100		49.4	101	26.9		CN(C)C(=O)n1nnnc1Cc1ccc(-c2ccccc2)cc1
2.5	34.1	7.6	0.0867	15	53.9	13.5	> 1	CN(Cc1ccc2ccccc2c1)C(=O)n1nnnc1Cc1ccc(-c2ccccc2)cc1
32.3	21.3	> 100	0.011	> 100	30.7	50.1	> 1	CN(C)C(=O)n1nnnc1Cc1ccc(-c2cccc(C(N)=O)c2)cc1
	< 10	78.9	0.0485	17.8	187	15		Cc1cccc(-c2ccc(Cc3nnn(C(=O)N(C)C)n3)cc2)c1
	< 10	91.8	0.0071	83.1	< 10			CN(C)C(=O)n1nnc(Cc2ccc(-c3cccc(C(N)=O)c3)cc2)n1
4.8	33.3	20.6	0.0462	10.5	275	10.3		Cc1ccc(-c2ccc(Cc3nnn(C(=O)N(C)C)n3)cc2)cc1
13.4	45.6	18.3	0.725	14.9	84.7	4.9	> 1	CN(C(=O)n1nnnc1Cc1ccc(-c2ccccc2)cc1)C1CCCCC1
5.9	67.4	22.6	0.0382	12.5	106	6.5	> 1	O=C(N1CCCCC1)n1nnnc1Cc1ccc(-c2ccccc2)cc1
1.5	45.7	7.1	0.0213	83.7	89.9	20.1	> 1	CN(CCCCc1ccccc1)C(=O)n1nnnc1Cc1ccc(-c2ccccc2)cc1
25	20	67.4	0.003	> 100	35.7	26.8		CN(C)C(=O)n1nnnc1Cc1ccc(-c2cccc(O)c2)cc1
11.9	36.1	4.5	0.0169	24.3	< 10			CN(Cc1ccc2ccccc2c1)C(=O)n1nnc(Cc2ccc(-c3ccccc3)cc2)n1
1.8	66.7	7.4	0.0681	21.5	130	3.7		O=C(N1CCCCC1)n1nnc(Cc2ccc(-c3ccccc3)cc2)n1
5	14.5	31.3		11.2	186	20.1		CN(C)C(=O)n1nnc(Cc2ccc(-c3ccccc3)cc2)n1
